pIC50: −log10 of the molar value.
Columns and labels:
[1] = biological target: Human immunodeficiency virus type 1 integrase (Human immunodeficiency virus 1, UniProt Q7ZJM1); test: Inhibition of HIV1 subtype C recombinant integrase strand transfer activity preincubated for 45 mins with double-stranded biotinylated donor DNA followed by addition of double stranded FITC-labelled target DNA and measured after 60 mins relative to control
[2] = Cytotoxicity against human HeLa cells assessed as cell viability at 25 uM after 48 hrs by resazurin dye-based fluorescence assay; details: read-out: Activity
How it was run: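 HeLa cells seeded at 6.7 × 10^4 per well in DMEM with 10% foetal bovine serum and penicillin/streptomycin/amphotericin B. Grown 24 h at 37 °C, 5% CO2, then exposed to compound at 25 μM final for 48 h. Resazurin added and fluorescence read (Ex 560/Em 590 nm) after 2–4 h more. Viability expressed as % of no-compound control wells.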

Sequence of Human immunodeficiency virus type 1 integrase (Q7ZJM1 whole entry): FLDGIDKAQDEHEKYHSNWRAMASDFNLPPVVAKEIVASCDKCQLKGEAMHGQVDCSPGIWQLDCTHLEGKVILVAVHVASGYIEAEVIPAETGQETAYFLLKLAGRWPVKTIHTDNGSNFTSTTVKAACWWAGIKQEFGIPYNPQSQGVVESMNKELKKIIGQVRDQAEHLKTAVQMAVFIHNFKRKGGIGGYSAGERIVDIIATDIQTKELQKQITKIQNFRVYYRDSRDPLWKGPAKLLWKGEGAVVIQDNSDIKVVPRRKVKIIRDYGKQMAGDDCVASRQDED

In the case of `COc1ccc(O)c(C(=O)NNC(=O)c2cc3cccc(OC)c3oc2=O)c1`, the pIC50 [1] was 6.05 and the viability at 48 h, 25 µM [2] was > 70%.
In the case of `O=C(NNC(=O)c1cc2cc(Br)ccc2oc1=O)c1cc(Cl)ccc1O`, the pIC50 [1] was 6.76 and the viability at 48 h, 25 µM [2] was > 70%.
With `COc1cccc2cc(C(=O)NNC(=O)c3cc(Cl)ccc3O)c(=O)oc12` the pIC50 [1] was 7.64 and the viability at 48 h, 25 µM [2] was > 70%.
For `COc1ccc(O)c(C(=O)NNC(=O)c2cc3cc(Br)ccc3oc2=O)c1`, the pIC50 [1] was 6.79 and the viability at 48 h, 25 µM [2] was > 70%.
In the case of `COc1cccc(C(=O)NNC(=O)c2cc3cc(Br)ccc3oc2=O)c1O`, the viability at 48 h, 25 µM [2] was > 70%.
For `COc1ccc(O)c(C(=O)NNC(=O)c2cc3ccccc3oc2=O)c1`, the pIC50 [1] was 5.24 and the viability at 48 h, 25 µM [2] was > 70%.
For `CCOc1cccc2cc(C(=O)NNC(=O)c3cc(OC)ccc3O)c(=O)oc12`, the pIC50 [1] was 6.23 and the viability at 48 h, 25 µM [2] was > 70%.
For `O=C(NNC(=O)c1cc2cc(Cl)ccc2oc1=O)c1ccccc1O`, the pIC50 [1] was 7.89 and the viability at 48 h, 25 µM [2] was > 70%.
For `O=C(NNC(=O)c1cc2ccccc2oc1=O)c1ccccc1O`, the pIC50 [1] was 7.15 and the viability at 48 h, 25 µM [2] was > 70%.
For `CCOc1cccc2cc(C(=O)NNC(=O)c3cc(Cl)ccc3O)c(=O)oc12`, the pIC50 [1] was 7.51 and the viability at 48 h, 25 µM [2] was > 70%.
In the case of `CCOc1cccc2cc(C(=O)NNC(=O)c3ccccc3O)c(=O)oc12`, the pIC50 [1] was 6.98 and the viability at 48 h, 25 µM [2] was > 70%.
In the case of `CCOc1cccc2cc(C(=O)NNC(=O)c3cccc(OC)c3O)c(=O)oc12`, the viability at 48 h, 25 µM [2] was > 70%.
With `O=C(NNC(=O)c1cc2ccccc2oc1=O)c1cc(Cl)ccc1O` the pIC50 [1] was 7.48 and the viability at 48 h, 25 µM [2] was > 70%.
With `COc1cccc(C(=O)NNC(=O)c2cc3cc(Cl)ccc3oc2=O)c1O` the viability at 48 h, 25 µM [2] was > 70%.
With `COc1cccc(C(=O)NNC(=O)c2cc3cccc(OC)c3oc2=O)c1O` the viability at 48 h, 25 µM [2] was > 70%.
With `COc1ccc(O)c(C(=O)NNC(=O)c2cc3cc(Cl)ccc3oc2=O)c1` the pIC50 [1] was 6.22 and the viability at 48 h, 25 µM [2] was > 70%.
In the case of `O=C(NNC(=O)c1cc2cc(Br)ccc2oc1=O)c1ccccc1O`, the pIC50 [1] was 7.85 and the viability at 48 h, 25 µM [2] was > 70%.
In the case of `O=C(NNC(=O)c1cc2cc(Cl)ccc2oc1=O)c1cc(Cl)ccc1O`, the pIC50 [1] was 7.39 and the viability at 48 h, 25 µM [2] was > 70%.
With `COc1cccc2cc(C(=O)NNC(=O)c3ccccc3O)c(=O)oc12` the pIC50 [1] was 7.33 and the viability at 48 h, 25 µM [2] was > 70%.
For `COc1cccc(C(=O)NNC(=O)c2cc3ccccc3oc2=O)c1O`, the viability at 48 h, 25 µM [2] was > 70%.
